From ChEMBL document CHEMBL5649168, “Discovery of a selective catalytic p300/CBP inhibitor that targets lineage-specific tumours” (Nature, 2017)

Key:
[1] = Cmax in CB17 SCID mouse xenografted with LuCaP-77 CR cell at 50 mg/kg, ip administered for 7 days; assay type: ADME, organism-based; settings: in vivo, time 7 day
[2] = molecular target: Hepatocyte growth factor receptor (Homo sapiens, UniProt P08581); assay: Inhibition of c-MET (unknown origin)
[3] = system: BT-20; assay: Antiproliferative activity against human BT-20 cells assessed as inhibition of cell viability incubated for 3 to 5 days by Celltiter-Glo luminescent assay; assay type: functional, cell-based
[4] = system: DB; assay: Antiproliferative activity against human DB cells assessed as inhibition of cell viability incubated for 3 to 5 days by Celltiter-Glo luminescent assay; assay type: functional, cell-based
[5] = molecular target: T1, CREB-binding protein/Histone acetyltransferase p300 (Homo sapiens, UniProt Q09472+Q92793); assay: Inhibition of p300/CBP in human 22Rv1 cells assessed as reduction in H3K9Ac level incubated for 24 hrs by Hoechst 33342 staining based high content microscopy analysis; assay type: cell-based
T1 sequence (Q09472 whole entry, looked up): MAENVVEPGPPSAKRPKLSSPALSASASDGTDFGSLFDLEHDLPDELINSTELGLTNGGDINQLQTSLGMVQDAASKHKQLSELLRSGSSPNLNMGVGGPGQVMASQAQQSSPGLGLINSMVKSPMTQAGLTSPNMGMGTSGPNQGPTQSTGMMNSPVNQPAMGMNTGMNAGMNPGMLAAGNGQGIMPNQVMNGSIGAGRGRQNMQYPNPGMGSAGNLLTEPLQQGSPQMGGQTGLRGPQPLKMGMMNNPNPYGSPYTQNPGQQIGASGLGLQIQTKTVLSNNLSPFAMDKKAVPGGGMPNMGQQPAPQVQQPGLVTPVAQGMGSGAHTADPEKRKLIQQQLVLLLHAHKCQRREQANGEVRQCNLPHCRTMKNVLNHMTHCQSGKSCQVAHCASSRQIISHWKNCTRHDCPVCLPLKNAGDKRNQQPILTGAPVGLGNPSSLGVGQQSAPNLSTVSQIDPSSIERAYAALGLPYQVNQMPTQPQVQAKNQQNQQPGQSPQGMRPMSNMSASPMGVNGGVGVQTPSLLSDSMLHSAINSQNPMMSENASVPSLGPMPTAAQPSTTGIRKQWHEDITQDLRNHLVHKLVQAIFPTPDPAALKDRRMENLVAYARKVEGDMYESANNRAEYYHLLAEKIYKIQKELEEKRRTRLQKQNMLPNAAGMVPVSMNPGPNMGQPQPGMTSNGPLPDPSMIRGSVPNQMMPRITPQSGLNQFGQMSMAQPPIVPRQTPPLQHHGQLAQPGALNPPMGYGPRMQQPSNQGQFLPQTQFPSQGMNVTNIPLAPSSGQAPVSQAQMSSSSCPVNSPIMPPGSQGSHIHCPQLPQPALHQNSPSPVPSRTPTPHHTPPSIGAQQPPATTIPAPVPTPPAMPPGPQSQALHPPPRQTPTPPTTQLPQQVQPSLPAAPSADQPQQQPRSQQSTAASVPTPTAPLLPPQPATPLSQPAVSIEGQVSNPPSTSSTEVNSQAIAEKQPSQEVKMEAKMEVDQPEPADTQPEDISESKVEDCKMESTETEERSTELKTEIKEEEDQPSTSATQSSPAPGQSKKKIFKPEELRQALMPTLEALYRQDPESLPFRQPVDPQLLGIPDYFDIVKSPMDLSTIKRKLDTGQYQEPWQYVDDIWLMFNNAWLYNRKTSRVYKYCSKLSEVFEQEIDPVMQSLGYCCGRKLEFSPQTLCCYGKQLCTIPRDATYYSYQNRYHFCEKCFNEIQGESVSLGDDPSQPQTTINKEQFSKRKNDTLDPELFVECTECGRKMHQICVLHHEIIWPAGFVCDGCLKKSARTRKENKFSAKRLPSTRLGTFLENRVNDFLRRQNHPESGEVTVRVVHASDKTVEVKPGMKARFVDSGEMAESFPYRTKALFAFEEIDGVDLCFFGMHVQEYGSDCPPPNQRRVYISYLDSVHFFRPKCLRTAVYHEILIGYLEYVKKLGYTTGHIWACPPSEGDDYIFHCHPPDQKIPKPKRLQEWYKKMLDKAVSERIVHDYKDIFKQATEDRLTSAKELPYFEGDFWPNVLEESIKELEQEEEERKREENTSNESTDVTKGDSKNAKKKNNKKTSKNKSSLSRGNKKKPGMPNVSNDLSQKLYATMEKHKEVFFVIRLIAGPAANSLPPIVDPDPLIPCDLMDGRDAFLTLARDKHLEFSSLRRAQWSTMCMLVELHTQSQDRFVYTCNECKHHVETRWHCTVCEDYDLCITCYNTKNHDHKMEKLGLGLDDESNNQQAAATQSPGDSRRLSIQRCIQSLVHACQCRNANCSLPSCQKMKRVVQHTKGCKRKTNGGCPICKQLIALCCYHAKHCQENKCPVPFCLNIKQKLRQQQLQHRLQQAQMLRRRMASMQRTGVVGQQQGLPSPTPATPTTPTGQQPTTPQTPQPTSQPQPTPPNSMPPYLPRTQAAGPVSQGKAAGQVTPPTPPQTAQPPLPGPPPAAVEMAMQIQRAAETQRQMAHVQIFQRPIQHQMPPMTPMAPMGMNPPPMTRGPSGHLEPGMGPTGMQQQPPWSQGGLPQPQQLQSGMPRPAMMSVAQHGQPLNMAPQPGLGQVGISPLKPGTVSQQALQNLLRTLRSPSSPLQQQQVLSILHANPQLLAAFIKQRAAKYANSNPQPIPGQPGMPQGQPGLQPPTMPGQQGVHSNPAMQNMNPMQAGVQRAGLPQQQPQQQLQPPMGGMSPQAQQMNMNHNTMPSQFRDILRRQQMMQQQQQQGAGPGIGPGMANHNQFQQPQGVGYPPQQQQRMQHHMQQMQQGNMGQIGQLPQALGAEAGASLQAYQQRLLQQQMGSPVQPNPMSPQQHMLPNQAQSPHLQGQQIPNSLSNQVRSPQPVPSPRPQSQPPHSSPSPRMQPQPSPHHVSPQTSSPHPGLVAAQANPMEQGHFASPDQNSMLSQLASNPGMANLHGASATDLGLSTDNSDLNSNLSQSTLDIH
T1 sequence (Q92793 whole entry, looked up): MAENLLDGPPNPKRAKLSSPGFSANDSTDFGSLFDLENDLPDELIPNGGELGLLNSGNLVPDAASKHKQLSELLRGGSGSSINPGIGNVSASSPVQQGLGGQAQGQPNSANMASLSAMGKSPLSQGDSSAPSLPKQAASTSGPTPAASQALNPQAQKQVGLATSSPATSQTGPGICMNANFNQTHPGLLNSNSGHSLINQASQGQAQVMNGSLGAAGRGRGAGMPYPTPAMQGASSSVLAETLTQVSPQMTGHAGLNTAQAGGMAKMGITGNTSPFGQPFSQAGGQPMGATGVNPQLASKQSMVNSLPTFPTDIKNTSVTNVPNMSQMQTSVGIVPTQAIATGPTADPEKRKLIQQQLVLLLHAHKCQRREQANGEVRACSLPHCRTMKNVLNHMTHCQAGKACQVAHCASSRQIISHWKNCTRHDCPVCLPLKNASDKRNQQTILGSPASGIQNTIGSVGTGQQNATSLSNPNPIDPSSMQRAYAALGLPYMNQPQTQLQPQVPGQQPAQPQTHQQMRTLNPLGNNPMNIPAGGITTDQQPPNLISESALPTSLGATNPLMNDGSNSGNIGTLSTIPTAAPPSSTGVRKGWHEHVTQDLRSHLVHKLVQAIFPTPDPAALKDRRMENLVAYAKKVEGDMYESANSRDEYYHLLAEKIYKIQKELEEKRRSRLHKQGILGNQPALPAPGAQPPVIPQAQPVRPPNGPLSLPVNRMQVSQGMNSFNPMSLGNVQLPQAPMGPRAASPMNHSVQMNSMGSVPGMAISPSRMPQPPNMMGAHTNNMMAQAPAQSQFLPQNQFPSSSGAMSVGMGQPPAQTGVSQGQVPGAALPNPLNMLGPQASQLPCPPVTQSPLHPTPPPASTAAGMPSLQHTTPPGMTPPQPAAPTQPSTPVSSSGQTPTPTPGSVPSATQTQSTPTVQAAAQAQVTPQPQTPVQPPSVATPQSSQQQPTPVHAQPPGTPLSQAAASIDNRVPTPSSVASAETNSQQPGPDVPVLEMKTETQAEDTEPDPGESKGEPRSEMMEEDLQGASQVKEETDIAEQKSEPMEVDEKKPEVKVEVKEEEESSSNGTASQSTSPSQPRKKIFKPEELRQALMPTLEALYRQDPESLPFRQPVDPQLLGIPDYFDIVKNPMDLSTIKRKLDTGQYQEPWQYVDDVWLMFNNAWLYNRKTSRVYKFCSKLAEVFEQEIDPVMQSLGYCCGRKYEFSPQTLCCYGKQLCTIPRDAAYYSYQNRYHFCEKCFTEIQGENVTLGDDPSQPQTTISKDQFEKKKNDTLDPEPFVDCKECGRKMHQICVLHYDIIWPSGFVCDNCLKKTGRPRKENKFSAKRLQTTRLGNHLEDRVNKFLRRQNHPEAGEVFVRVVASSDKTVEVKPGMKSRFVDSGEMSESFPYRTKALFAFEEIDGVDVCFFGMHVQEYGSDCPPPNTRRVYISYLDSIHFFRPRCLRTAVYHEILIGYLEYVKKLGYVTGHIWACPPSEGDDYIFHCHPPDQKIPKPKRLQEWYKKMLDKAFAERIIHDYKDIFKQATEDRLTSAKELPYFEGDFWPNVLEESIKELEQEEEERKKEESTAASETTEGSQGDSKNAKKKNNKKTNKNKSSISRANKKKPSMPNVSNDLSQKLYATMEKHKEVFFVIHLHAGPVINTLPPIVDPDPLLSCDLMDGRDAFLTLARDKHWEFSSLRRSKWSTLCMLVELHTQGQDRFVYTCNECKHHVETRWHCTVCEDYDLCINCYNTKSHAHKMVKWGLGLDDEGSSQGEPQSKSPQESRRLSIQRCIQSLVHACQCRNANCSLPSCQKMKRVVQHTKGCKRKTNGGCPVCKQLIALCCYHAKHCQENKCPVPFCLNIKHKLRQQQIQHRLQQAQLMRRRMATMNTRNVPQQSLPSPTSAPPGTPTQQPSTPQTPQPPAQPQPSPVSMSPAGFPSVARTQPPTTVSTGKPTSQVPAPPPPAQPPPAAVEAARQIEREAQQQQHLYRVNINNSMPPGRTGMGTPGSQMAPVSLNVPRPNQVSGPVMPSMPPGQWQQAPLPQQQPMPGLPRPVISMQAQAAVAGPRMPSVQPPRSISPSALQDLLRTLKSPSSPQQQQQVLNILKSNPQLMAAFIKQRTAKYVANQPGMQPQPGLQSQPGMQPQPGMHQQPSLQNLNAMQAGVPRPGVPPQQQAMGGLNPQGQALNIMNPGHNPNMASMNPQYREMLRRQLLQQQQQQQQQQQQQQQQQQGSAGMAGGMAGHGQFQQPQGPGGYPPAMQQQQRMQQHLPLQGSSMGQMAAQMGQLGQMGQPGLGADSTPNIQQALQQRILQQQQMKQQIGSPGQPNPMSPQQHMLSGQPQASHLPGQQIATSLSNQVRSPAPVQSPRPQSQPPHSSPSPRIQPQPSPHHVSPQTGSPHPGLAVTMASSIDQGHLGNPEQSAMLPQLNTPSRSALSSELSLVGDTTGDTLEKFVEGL
Procedure, shortened: (§1)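 Cells received an 8-point half-log dilution series from 10 µM. They were then fixed in 10% formaldehyde (10 min, RT), permeabilised with 0.1% Triton X-100 and blocked with 1% BSA for 1 h. Primary antibodies were applied overnight at 4 °C, followed by Alexa488 anti-rabbit, Alexa555 anti-mouse and Hoechst 33342 for 1 h. Fifteen fields per well were imaged and average mean intensity taken. EC50 came from a sigmoidal fit.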

[6] = system: KARPAS-299; assay: Antiproliferative activity against human KARPAS-299 cells assessed as inhibition of cell viability incubated for 3 to 5 days by Celltiter-Glo luminescent assay; assay type: functional, cell-based
[7] = molecular target: G protein-coupled receptor kinase 5 (Homo sapiens, UniProt P34947); assay: Inhibition of GRK5 (unknown origin)
[8] = molecular target: Vascular endothelial growth factor receptor 1 (Homo sapiens, UniProt P17948); assay: Inhibition of Flt1 (unknown origin)
[9] = molecular target: Casein kinase I isoform alpha (Homo sapiens, UniProt P48729); assay: Inhibition of Ck1alpha1 (unknown origin)
[10] = molecular target: Dual specificity tyrosine-phosphorylation-regulated kinase 1A (Homo sapiens, UniProt Q13627); assay: Inhibition of Dyrk1A (unknown origin)
[11] = system: Ramos; assay: Antiproliferative activity against human Ramos cells assessed as inhibition of cell viability incubated for 3 to 5 days by Celltiter-Glo luminescent assay; assay type: functional, cell-based
[12] = Half life in CB17 SCID mouse xenografted with LuCaP-77 CR cell at 50 mg/kg, ip administered for 7 days; assay type: ADME, organism-based; settings: in vivo, time 7 day
[13] = molecular target: RAC-alpha serine/threonine-protein kinase (Homo sapiens, UniProt P31749); assay: Inhibition of Akt1 (unknown origin)
[14] = molecular target: T1, CREB-binding protein/Histone acetyltransferase p300; assay: Inhibition of p300/CBP in human 22Rv1 cells assessed as reduction in H3K9Ac level incubated for 1 hr by Hoechst 33342 staining based high content microscopy analysis; assay type: cell-based; procedure, shortened: as §1
[15] = system: NCI-H1930; assay: Antiproliferative activity against human NCI-H1930 cells assessed as inhibition of cell viability incubated for 3 to 5 days by Celltiter-Glo luminescent assay; assay type: functional, cell-based
[16] = system: NCI-H510A; assay: Antiproliferative activity against human NCI-H510A cells assessed as inhibition of cell viability incubated for 3 to 5 days by Celltiter-Glo luminescent assay; assay type: functional, cell-based
[17] = system: Hs 695T; assay: Antiproliferative activity against human Hs 695T cells assessed as inhibition of cell viability incubated for 3 to 5 days by Celltiter-Glo luminescent assay; assay type: functional, cell-based
[18] = Inhibition of CDK8/Cyclin C (unknown origin); design: species or system Homo sapiens
[19] = molecular target: Dual specificity protein kinase CLK2 (Homo sapiens, UniProt P49760); assay: Inhibition of CLK2 (unknown origin)
[20] = system: HCC1187; assay: Antiproliferative activity against human HCC1187 cells assessed as inhibition of cell viability incubated for 3 to 5 days by Celltiter-Glo luminescent assay; assay type: functional, cell-based
[21] = system: LNCaP-Clone-FGC; assay: Antiproliferative activity against human LNCaP-Clone-FGC cells assessed as inhibition of cell viability incubated for 3 to 5 days by Celltiter-Glo luminescent assay; assay type: functional, cell-based
[22] = molecular target: T1, CREB-binding protein/Histone acetyltransferase p300; assay: Inhibition of p300/CBP in human 22Rv1 cells assessed as reduction in H3K27Ac level incubated for 24 hrs by Hoechst 33342 staining based high content microscopy analysis; assay type: cell-based; procedure, shortened: as §1
[23] = molecular target: Mitogen-activated protein kinase kinase kinase kinase 4 (Homo sapiens, UniProt O95819); assay: Inhibition of MAP4K4 (unknown origin)
[24] = Tmax in CB17 SCID mouse xenografted with LuCaP-77 CR cell at 200 mg/kg, ip administered for 7 days; assay type: ADME, organism-based; settings: in vivo, time 7 day
[25] = molecular target: Proto-oncogene tyrosine-protein kinase receptor Ret (Homo sapiens, UniProt P07949); assay: Inhibition of Ret (unknown origin)
[26] = system: NCI-H209; assay: Antiproliferative activity against human NCI-H209 cells assessed as inhibition of cell viability incubated for 3 to 5 days by Celltiter-Glo luminescent assay; assay type: functional, cell-based
[27] = molecular target: Platelet-derived growth factor receptor alpha (Homo sapiens, UniProt P16234); assay: Inhibition of PDGFRalpha (unknown origin)
[28] = molecular target: Tyrosine-protein kinase JAK3 (Homo sapiens, UniProt P52333); assay: Inhibition of JAK3 (unknown origin)
[29] = molecular target: Mitogen-activated protein kinase 14 (Homo sapiens, UniProt Q16539); assay: Inhibition of p38alpha (unknown origin)
[30] = system: NCI-H727; assay: Antiproliferative activity against human NCI-H727 cells assessed as inhibition of cell viability incubated for 3 to 5 days by Celltiter-Glo luminescent assay; assay type: functional, cell-based
[31] = system: NCI-H2081; assay: Antiproliferative activity against human NCI-H2081 cells assessed as inhibition of cell viability incubated for 3 to 5 days by Celltiter-Glo luminescent assay; assay type: functional, cell-based
[32] = system: WM 266-4; assay: Antiproliferative activity against human WM266-4 cells assessed as inhibition of cell viability incubated for 3 to 5 days by Celltiter-Glo luminescent assay; assay type: functional, cell-based
[33] = system: HCC38; assay: Antiproliferative activity against human HCC38 cells assessed as inhibition of cell viability incubated for 3 to 5 days by Celltiter-Glo luminescent assay; assay type: functional, cell-based
[34] = molecular target: Serine/threonine-protein kinase Sgk1 (Homo sapiens, UniProt O00141); assay: Inhibition of SGK1 (unknown origin)
[35] = molecular target: Wee1-like protein kinase (Homo sapiens, UniProt P30291); assay: Inhibition of Wee1 (unknown origin)
[36] = system: NCI-H1693; assay: Antiproliferative activity against human NCI-H1693 cells assessed as inhibition of cell viability incubated for 3 to 5 days by Celltiter-Glo luminescent assay; assay type: functional, cell-based
[37] = system: Malme-3M; assay: Antiproliferative activity against human Malme-3M cells assessed as inhibition of cell viability incubated for 3 to 5 days by Celltiter-Glo luminescent assay; assay type: functional, cell-based
[38] = molecular target: BDNF/NT-3 growth factors receptor (Homo sapiens, UniProt Q16620); assay: Inhibition of TrkB (unknown origin)
[39] = molecular target: Serine/threonine-protein kinase TAO2 (Homo sapiens, UniProt Q9UL54); assay: Inhibition of TAOK2 (unknown origin)
[40] = molecular target: Serine/threonine-protein kinase Nek2 (Homo sapiens, UniProt P51955); assay: Inhibition of Nek2 (unknown origin)
[41] = system: Hs 294T; assay: Antiproliferative activity against human Hs294T cells assessed as inhibition of cell viability incubated for 3 to 5 days by Celltiter-Glo luminescent assay; assay type: functional, cell-based

## CNC(=O)Nc1ccc2c(c1)CC[C@@]21OC(=O)N(CC(=O)N(Cc2ccc(F)cc2)[C@@H](C)C(F)(F)F)C1=O [A-485]
[1]
  Cmax: 14700 ng/mL
[2]
  IC50: > 10 µM
[3]
  EC50: 0.34 µM
[4]
  EC50: 0.77 µM
[5]
  INH: > 10 µM
[6]
  EC50: > 10 µM
[7]
  IC50: > 10 µM
[8]
  IC50: > 10 µM
[9]
  IC50: > 10 µM
[10]
  IC50: > 10 µM
[11]
  EC50: 0.93 µM
[12]
  half-life: 1.9 h
[13]
  IC50: > 10 µM
[14]
  INH: > 10 µM
[15]
  EC50: > 10 µM
[16]
  EC50: > 10 µM
[17]
  EC50: 3.57 µM
[18]
  IC50: > 10 µM
[19]
  IC50: > 10 µM
[20]
  EC50: > 10 µM
[21]
  EC50: 0.26 µM
[22]
  INH: 0.47 µM
[23]
  IC50: > 10 µM
[24]
  Tmax: 6 h
[25]
  IC50: > 10 µM
[26]
  EC50: 0.4 µM
[27]
  IC50: > 10 µM
[28]
  IC50: > 10 µM
[29]
  IC50: > 10 µM
[30]
  EC50: 6.63 µM
[31]
  EC50: > 10 µM
[32]
  EC50: 1.91 µM
[33]
  EC50: > 10 µM
[34]
  IC50: > 10 µM
[35]
  IC50: > 10 µM
[36]
  EC50: 2.37 µM
[37]
  EC50: 2.69 µM
[38]
  IC50: > 10 µM
[39]
  IC50: > 10 µM
[40]
  IC50: > 10 µM
[41]
  EC50: 9 µM
